# Test results taken from ChEMBL document CHEMBL1152821, “Discovery of novel DNA gyrase inhibitors by high-throughput virtual screening” (Antimicrob Agents Chemother, 2007).
# The source made the active and inactive calls. No cut-off for these calls is given here.
# How the values were obtained:
# [1] = Inhibition of Escherichia coli recombinant DNA gyrase-mediated supercoiling of relaxed pRSET A-DNA by agarose gel electrophoresis
# Procedure, shortened: (§1)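 Gyrase reconstituted from purified GyrA and GyrB (1:1.4); substrate is pRSET A relaxed with wheat germ topo I. 0.5 μg DNA and drug preincubated on ice 10 min in Tris-acetate pH 7.9, KOAc, Mg acetate, DTT, 1.5 mM ATP, spermidine, BSA. Started with 2.5 nM GyrA/3.5 nM GyrB, 30°C 30 min, then SDS/EDTA stop. 1% agarose gel, ethidium stain, densitometry; % supercoiled versus no-drug control.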
# [2] = system: Nucleic Acid; test: Binding affinity to pGEM2 DNA assessed as DNA intercalation at 1600 uM by DNA unwinding assay; format: nucleic-acid assay
# Procedure, shortened: (§2)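 Drug-induced DNA unwinding measured with pGEM2 plasmid DNA relaxed by wheat germ DNA topoisomerase I, following a previously described method.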
# [3] = system: Nucleic Acid; test: Binding affinity to pGEM2 DNA assessed as DNA intercalation at 100 uM by DNA unwinding assay; format: nucleic-acid assay; procedure, shortened: as §2
# [4] = target: T1, DNA gyrase (Escherichia coli) (UniProt P0AES6+P0AES4); test: Inhibition of Escherichia coli recombinant DNA gyrase assessed as enzyme-mediated supercoiling of relaxed pRSET A-DNA at 170 uM by agarose gel electrophoresis; format: protein-complex assay; design: scale not given: the % may be the effect or the level left; procedure, shortened: as §1
# [5] = target: T1, DNA gyrase (Escherichia coli); test: Inhibition of Escherichia coli recombinant DNA gyrase assessed as enzyme-mediated supercoiling of relaxed pRSET A-DNA at 170 uM by agarose gel electrophoresis in presence of 0.01% Triton X-100; format: protein-complex assay; design: scale not given: the % may be the effect or the level left; procedure, shortened: as §1
# [6] = target: T1, DNA gyrase (Escherichia coli); test: Inhibition of Escherichia coli recombinant DNA gyrase assessed as enzyme-mediated supercoiling of relaxed pRSET A-DNA at 170 uM by agarose gel electrophoresis in presence of 0.025% Triton X-100; format: protein-complex assay; design: scale not given: the % may be the effect or the level left; procedure, shortened: as §1
# [7] = system: Nucleic Acid; test: Binding affinity to pGEM2 DNA assessed as DNA intercalation at >=50 uM by DNA unwinding assay; format: nucleic-acid assay; procedure, shortened: as §2
# [8] = target: T1, DNA gyrase (Escherichia coli); test: Inhibition of Escherichia coli recombinant DNA gyrase assessed as enzyme-mediated supercoiling of relaxed pRSET A-DNA at 640 uM by agarose gel electrophoresis; format: protein-complex assay; design: scale not given: the % may be the effect or the level left
# Procedure, shortened: (§3)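 GyrA and GyrB, expressed in E. coli XL1-Blue and purified, reconstituted 1:1.4 (2.5 nM GyrA, 3.5 nM GyrB). Substrate was 0.5 μg relaxed pRSET A DNA (topoisomerase I-relaxed). Buffer: 25 mM Tris-acetate pH 7.9, 20 mM K acetate, 10 mM Mg acetate, 2 mM DTT, 1.5 mM ATP, 5 mM spermidine, 50 μg/ml BSA. Drug preincubated 10 min on ice; reaction 30 min at 30°C. Run on 1% agarose 20 h, stained with ethidium bromide, bands quantitated. % supercoiled DNA expressed relative to no-drug control.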
# [9] = target: T1, DNA gyrase (Escherichia coli); test: Inhibition of Escherichia coli recombinant DNA gyrase assessed as enzyme-mediated supercoiling of relaxed pRSET A-DNA at 640 uM by agarose gel electrophoresis in presence of 0.01% Triton X-100; format: protein-complex assay; design: scale not given: the % may be the effect or the level left; procedure, shortened: as §3
# [10] = system: Nucleic Acid; test: Binding affinity to pGEM2 DNA assessed as DNA intercalation at 640 uM by DNA unwinding assay; format: nucleic-acid assay
# [11] = Inhibition of Escherichia coli DNA gyrase B ATPase activity by spectrophotometry
# Procedure, shortened: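 DNA-independent ATPase of purified E. coli GyrB (40 nM) with 2 mM ATP. ATP hydrolysis coupled to NADH oxidation and read spectrophotometrically. Ki calculated from Ki(app) as Ki = Ki(app)/(1 + [ATP]/Km), taking Km 0.3 mM for E. coli gyrase ATPase.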
# [12] = system: Escherichia coli; test: Inhibition of Escherichia coli recombinant DNA gyrase-mediated supercoiling activity of relaxed pRSET A-DNA at 192 uM by agarose gel electrophoresis; design: scale not given: the % may be the effect or the level left; procedure, shortened: as §3
# [13] = system: Escherichia coli; test: Antibacterial activity against Escherichia coli XL1-Blue assessed as complete inhibition at 192 uM with in 30 mins; format: functional, organism-based
# Procedure, shortened: (§4)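 Log-phase E. coli XL1-Blue (overnight LB cultures at 37°C diluted to OD595 0.05 in fresh LB, shaken at 37°C until log phase) transferred into flasks containing filter-sterilized drug at various concentrations. Shaking growth continued at 37°C. Growth followed by culture absorbance at OD595 over time.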
# [14] = system: Escherichia coli; test: Antibacterial activity against Escherichia coli XL1-Blue assessed as growth inhibition at 64 uM after 30 mins; format: functional, organism-based; procedure, shortened: as §4
# [15] = system: Escherichia coli; test: Antibacterial activity against Escherichia coli XL1-Blue assessed as growth inhibition at 21 uM after 60 mins; format: functional, organism-based; procedure, shortened: as §4
# [16] = system: Escherichia coli; test: Inhibition of Escherichia coli DNA gyrase B ATPase activity up to 1.5 mM by spectrophotometry
# Procedure, shortened: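 DNA-independent ATPase of purified E. coli GyrB (40 nM) with 2 mM ATP, read spectrophotometrically by coupling ATP hydrolysis to NADH oxidation. Ki calculated as Ki(app)/(1 + [ATP]/Km), with Km 0.3 mM for E. coli gyrase ATPase.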
# [17] = system: Nucleic Acid; test: Binding affinity to pGEM2 DNA assessed as DNA intercalation at 1.6 mM by DNA unwinding assay
smiles,measurement,setting,value
CO[C@@H]1[C@@H](OC(=O)c2ccc(C)[nH]2)[C@@H](O)[C@@H](Oc2ccc3c(O)c(NC(=O)c4c[nH]c(C(=O)Nc5c(O)c6ccc(O[C@H]7OC(C)(C)[C@H](OC)[C@@H](OC(=O)c8ccc(C)[nH]8)[C@H]7O)c(C)c6oc5=O)c4C)c(=O)oc3c2C)OC1(C)C [COUMERMYCIN],IC50,[1],0.04 µM
O=Cc1c[nH]nn1,IC50,[1],737 µM
same,Activity,[2],inactive
O=C(O)c1cn(C2CC2)c2cc(N3CCNCC3)c(F)cc2c1=O [CIPROFLOXACIN],IC50,[1],1.2 µM
O=c1[nH]nc(-c2cc(-c3ccccc3)nc3ccccc23)o1,IC50,[1],72 µM
same,Activity,[3],inactive
O=c1ccc2nccc3c4ccccc4n1c23 [CANTHIN-6-ONE],IC50,[1],50 µM
same,Activity,[4],7%
same,Activity,[5],13%
same,Activity,[6],12%
same,Activity,[7],Active
O=NNc1cnc(O)nc1O,IC50,[1],338 µM
same,Activity,[8],10%
same,Activity,[9],17%
same,Activity,[2],inactive
same,Activity,[10],inactive
same,Ki,[11],149 µM
same,Activity,[12],> 30%
same,Activity,[13],Active
same,Activity,[14],Active
same,Activity,[15],Active
NC(=O)c1[nH]cnc1N,IC50,[1],814 µM
same,Activity,[2],inactive
same,Activity,[16],inactive
same,Activity,[17],inactive
